In ChEMBL document CHEMBL1132594, “Discovery of 6-oxo-3-(2-phenylpyrazolo[1,5-a]pyridin-3-yl)-1(6H)- pyridazinebutanoic acid (FK 838): a novel non-xanthine adenosine A1 receptor antagonist with potent diuretic activity” (J Med Chem, 1999):
Values after ≈ are worked out from the molar mass of the structure shown.

Experiments:
Rattus norvegicus [1] = experiment: Diuretic activity was measured in saline (20mL/kg, po)-loaded rat as sodium output at 10 mg/kg dose po; type: functional, Urine
Summary of the method: (§1)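 Male Sprague–Dawley rats, food withheld 18 h, saline-loaded (20 mL/kg po), then given compound orally as a suspension in 0.5% methyl cellulose; vehicle-dosed controls. Urine collected over 6 h for volume (mL/kg), Na+ and K+ output (μequiv/kg). n = 3 (n = 1 for some vehicle groups); means ± SEM, significance vs vehicle at p < 0.05 / p < 0.01.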

Rattus norvegicus [2] = experiment: Diuretic activity was measured in saline (20mL/kg, po)-loaded rat as urine volume collected for 6 hr at 10 mg/kg dose po; type: functional; summary of the method: as §1
Rattus norvegicus [3] = experiment: Diuretic activity was measured in saline (20mL/kg, po)-loaded rat as urine volume collected for 6 h at 3.2 mg/kg dose po; type: functional; summary of the method: as §1
Rattus norvegicus [4] = experiment: Diuretic activity was measured in saline (20mL/kg, po)-loaded rat as potassium output at 3.2 mg/kg dose po; type: functional, organism-based; parameters: dose 3.2 mg/kg; details: Urine; summary of the method: as §1
Rattus norvegicus [5] = experiment: Diuretic activity was measured in saline (20mL/kg, po)-loaded rat as urine volume collected for 6 hr at 1 mg/kg dose po; type: functional; summary of the method: as §1
Rattus norvegicus [6] = experiment: Diuretic activity was measured in saline (20mL/kg, po)-loaded rat as sodium output at 1 mg/kg dose po; type: functional, Urine; summary of the method: as §1
Rattus norvegicus [7] = experiment: Diuretic activity was measured in saline (20mL/kg, po)-loaded rat as potassium output at 1 mg/kg dose po; type: functional, organism-based; parameters: dose 1 mg/kg; details: Urine; summary of the method: as §1
Rattus norvegicus [8] = experiment: Diuretic activity was measured in saline (20mL/kg, po)-loaded rat as potassium output at 10 mg/kg dose po; type: functional, organism-based; parameters: dose 10 mg/kg; details: Urine; summary of the method: as §1
Rattus norvegicus [9] = experiment: Diuretic activity was measured in saline (20mL/kg, po)-loaded rat as sodium output at 3.2 mg/kg dose po; type: functional, Urine; summary of the method: as §1
Rattus norvegicus [10] = experiment: Diuretic activity was measured in saline (20mL/kg, po)-loaded rat as sodium output at 0.1 mg/kg dose po; type: functional, Urine; summary of the method: as §1
Rattus norvegicus [11] = experiment: Diuretic activity was measured in saline (20mL/kg, po)-loaded rat as urine volume collected for 6 hr at 0.1 mg/kg dose po; type: functional; summary of the method: as §1
Rattus norvegicus [12] = experiment: Diuretic activity was measured in saline (20mL/kg, po)-loaded rat as sodium output at 0.032 mg/kg dose po; type: functional, Urine; summary of the method: as §1
Adenosine A2 receptor = Adenosine A2 receptor (Rattus norvegicus, UniProt P29276+P30543); experiment: Adenosine A2 receptor binding using [3H]CGS-21680 in rat striatal membranes; type: cell membranes, Striatum, Membrane
Summary of the method: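 Radioligand displacement of [3H]CGS 21680 from rat striatal membranes. Values are means ± 95% confidence limits from at least three independent experiments.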

Adenosine receptor A1 [13] = molecular target: T1, Adenosine receptor A1 (Rattus norvegicus, UniProt P25099); experiment: Adenosine A1 receptor using [3H][…] in rat cortical membranes; type: cell membranes
T1 sequence (P25099 whole entry): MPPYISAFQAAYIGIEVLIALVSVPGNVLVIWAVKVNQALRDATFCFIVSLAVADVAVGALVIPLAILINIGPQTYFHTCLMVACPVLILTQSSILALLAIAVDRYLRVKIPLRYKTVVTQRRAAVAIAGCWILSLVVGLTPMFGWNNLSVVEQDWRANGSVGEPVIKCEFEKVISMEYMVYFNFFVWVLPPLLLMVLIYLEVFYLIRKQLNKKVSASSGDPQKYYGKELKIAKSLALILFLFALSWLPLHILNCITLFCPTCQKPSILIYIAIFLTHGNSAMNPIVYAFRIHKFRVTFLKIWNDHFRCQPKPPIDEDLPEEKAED

Rattus norvegicus [14] = experiment: Diuretic activity was measured in saline (20mL/kg, po)-loaded rat as urine volume collected for 6 hr at 0.032 mg/kg dose po; type: functional; summary of the method: as §1
[15] = Oral bioavailability in rat (fasted); type: ADME, organism-based; details: in vivo
Summary of the method: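 Fasted rats given a single oral dose of compound suspended in 0.5% methyl cellulose solution, 3.2 or 10 mg/kg depending on compound, n = 3–4 per group.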

[16] = molecular target: T2, Adenosine receptor A1 (Rattus norvegicus) (UniProt P25099)
T2 sequence (whole entry): T1 sequence (P25099 whole entry)

[17] = solubility in water (ug/mL) at 37 degree C.; type: physicochemical; details: read-out: S
Summary of the method: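 Aqueous solubility measured in water at 37 °C; sodium salt form used for one compound.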

Adenosine receptor A1 [18] = molecular target: T1, Adenosine receptor A1; experiment: Adenosine A1 receptor binding using [3H][…] in rat cortical membranes; type: cell membranes
Summary of the method: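 Displacement of [3H]DPCPX binding in rat cortical membranes. Values are means ± 95% confidence limits from at least three independent experiments.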

Rattus norvegicus [19] = experiment: Diuretic activity was measured in saline (20mL/kg, po)-loaded rat as urine volume collected for 6 hr at 0.32 mg/kg dose po; type: functional; summary of the method: as §1
Rattus norvegicus [20] = experiment: Diuretic activity was measured in saline (20mL/kg, po)-loaded rat as sodium output at 0.32 mg/kg dose po; type: functional, Urine; summary of the method: as §1
Adenosine receptor A1 [21] = molecular target: T3, Adenosine receptor A1 (Homo sapiens, UniProt P30542); experiment: Adenosine A1 receptor binding using [3H]DPCPX in human cortical membranes; type: cell membranes
T3 sequence (P30542 whole entry): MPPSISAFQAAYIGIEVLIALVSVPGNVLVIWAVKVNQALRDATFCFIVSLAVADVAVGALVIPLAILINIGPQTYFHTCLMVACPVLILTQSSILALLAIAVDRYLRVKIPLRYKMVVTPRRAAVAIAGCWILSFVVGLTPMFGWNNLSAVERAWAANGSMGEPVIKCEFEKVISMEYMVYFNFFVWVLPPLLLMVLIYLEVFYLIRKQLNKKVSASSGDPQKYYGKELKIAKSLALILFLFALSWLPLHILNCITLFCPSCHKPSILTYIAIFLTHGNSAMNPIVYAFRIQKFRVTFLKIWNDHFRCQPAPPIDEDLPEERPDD

O=C(O)CCn1nc(-c2c(-c3ccccc3)nn3ccccc23)ccc1=O
Na (Rattus norvegicus [1]): 5260 u equiv kg-1
Urine volume (Rattus norvegicus [2]): 31.4 mL/kg
Urine volume (Rattus norvegicus [3]): 28.1 mL/kg
K (Rattus norvegicus [4]): 904 u equiv kg-1
Urine volume (Rattus norvegicus [5]): 19.1 mL/kg
Na (Rattus norvegicus [6]): 3350 u equiv kg-1
K (Rattus norvegicus [7]): 790 u equiv kg-1
K (Rattus norvegicus [8]): 901 u equiv kg-1
Na (Rattus norvegicus [9]): 4860 u equiv kg-1

Oc1ccc(-c2c(-c3ccccc3)nn3ccccc23)nn1
Na (Rattus norvegicus [1]): 4640 u equiv kg-1
Urine volume (Rattus norvegicus [2]): 33.3 mL/kg
K (Rattus norvegicus [8]): 826 u equiv kg-1

O=C(O)CCCn1nc(-c2c(-c3ccccc3)nn3ccccc23)ccc1=O
Na (Rattus norvegicus [1]): 5680 u equiv kg-1
UV (Rattus norvegicus [2]): 38.6 mL/kg
Na (Rattus norvegicus [10]): 3860 u equiv kg-1
Urine volume (Rattus norvegicus [11]): 26.4 mL/kg
Na (Rattus norvegicus [12]): 2390 u equiv kg-1
Log Ki (Adenosine A2 receptor): -5.92
Ki (Adenosine receptor A1 [13]): 6.61 nM
Urine volume (Rattus norvegicus [14]): 15.6 mL/kg
Na (Rattus norvegicus [6]): 5260 u equiv kg-1
bioavailability [15]: 78%
Urine volume [16]: 26.4 mL/kg
solubility [17]: 10000 µg/mL (≈ 26.7 mM)
K (Rattus norvegicus [7]): 967 u equiv kg-1
K (Rattus norvegicus [8]): 1150 u equiv kg-1

O=C(/C=C/c1c(-c2ccccc2)nn2ccccc12)N1CCCC[C@@H]1CCO [FK453]
Ki (Adenosine receptor A1 [18]): 0.49 nM
Na (Rattus norvegicus [1]): 5820 u equiv kg-1
Urine volume (Rattus norvegicus [2]): 44.4 mL/kg
Urine volume (Rattus norvegicus [3]): 31.9 mL/kg
K (Rattus norvegicus [4]): 831 u equiv kg-1
Urine volume (Rattus norvegicus [19]): 18 mL/kg
Urine volume (Rattus norvegicus [5]): 24.6 mL/kg
Na (Rattus norvegicus [6]): 3290 u equiv kg-1
Na (Rattus norvegicus [20]): 2350 u equiv kg-1
bioavailability [15]: 8.8%
solubility [17]: 11.9 µg/mL (≈ 0.0317 mM)
Ki (Adenosine receptor A1 [21]): 0.49 nM
K (Rattus norvegicus [7]): 833 u equiv kg-1
K (Rattus norvegicus [8]): 1070 u equiv kg-1
Na (Rattus norvegicus [9]): 4110 u equiv kg-1

O=C(O)CCCCn1nc(-c2c(-c3ccccc3)nn3ccccc23)ccc1=O
Na (Rattus norvegicus [1]): 4510 u equiv kg-1
Urine volume (Rattus norvegicus [2]): 36.3 mL/kg
K (Rattus norvegicus [8]): 977 u equiv kg-1

c1ccc(-c2nn3ccccc3c2-c2ccncc2)cc1
Na (Rattus norvegicus [1]): 5110 u equiv kg-1
Urine volume (Rattus norvegicus [2]): 34.2 mL/kg
K (Rattus norvegicus [8]): 975 u equiv kg-1

O=c1ccc(-c2c(-c3ccccc3)nn3ccccc23)nn1CCO
Na (Rattus norvegicus [1]): 5930 u equiv kg-1
Urine volume (Rattus norvegicus [2]): 40.4 mL/kg
K (Rattus norvegicus [8]): 942 u equiv kg-1

Cn1nc(-c2c(-c3ccccc3)nn3ccccc23)ccc1=O
Na (Rattus norvegicus [1]): 4870 u equiv kg-1
Urine volume (Rattus norvegicus [2]): 30 mL/kg
K (Rattus norvegicus [8]): 891 u equiv kg-1

O=c1ccc(-c2c(-c3ccccc3)nn3ccccc23)nn1CCCO
Na (Rattus norvegicus [1]): 5160 u equiv kg-1
Urine volume (Rattus norvegicus [2]): 37.9 mL/kg
K (Rattus norvegicus [8]): 964 u equiv kg-1

c1ccc(-c2nn3ccccc3c2-c2ccnnc2)cc1
Na (Rattus norvegicus [1]): 5110 u equiv kg-1
Urine volume (Rattus norvegicus [2]): 38 mL/kg
Urine volume (Rattus norvegicus [3]): 29.5 mL/kg
K (Rattus norvegicus [4]): 667 u equiv kg-1
Urine volume (Rattus norvegicus [5]): 23.8 mL/kg
Na (Rattus norvegicus [6]): 2800 u equiv kg-1
K (Rattus norvegicus [7]): 569 u equiv kg-1
K (Rattus norvegicus [8]): 907 u equiv kg-1
Na (Rattus norvegicus [9]): 3770 u equiv kg-1

CCCn1nc(-c2c(-c3ccccc3)nn3ccccc23)ccc1=O
Na (Rattus norvegicus [1]): 5510 u equiv kg-1
Urine volume (Rattus norvegicus [2]): 36.8 mL/kg
K (Rattus norvegicus [8]): 972 u equiv kg-1
